Measurements collected from several papers.
Lines come from different studies, so protocols differ.
Target: Proto-oncogene tyrosine-protein kinase Src (SRC, Homo sapiens, UniProt P12931)

CC(C)(C)c1ccc(-c2nc(CBr)nn2-c2cccc(O)c2)cc1  remaining binding (cell-free assay; competition with immobilised ligand; 10 µM): 79%
C[C@H]1CCN(c2nccc(-c3cnn4ncccc34)n2)C1  remaining binding (binding; 1 µM): 100%
N#Cc1ccccc1CSc1nnc2c(n1)[nH]c1ccccc12  remaining binding (binding; competition with immobilised ligand; 10 µM): 100%
O=C(c1ccc(Nc2ncc(Cl)c(-c3cc4ccccc4s3)n2)cc1)N1CCC(N2CCCC2)CC1  remaining binding (binding; competition with immobilised ligand; 1 µM): 62%
C[C@@H](c1ccc(-n2cnc3c(N)ncnc32)cc1)N1CCc2nn(C)c(Cc3ccccc3)c2C1=O  remaining binding (binding; competition with immobilised ligand; 0.1 µM): 98%
CN(C)c1ncnc(-c2ccc3nc(Nc4cc(CN5CCN(C(=O)CC(F)(F)F)CC5)ccn4)[nH]c3c2)c1Cl  remaining binding (cell-free assay; competition with immobilised ligand; 1 µM): 100%
O=C(NCCCN1CCOCC1)c1ccc(Nc2nccc(-c3cc4ccccc4s3)n2)cc1  remaining binding (binding; competition with immobilised ligand; 1 µM): 100%
COc1cnc(Nc2cccc(S(N)(=O)=O)c2)nc1N1CCN(c2ccccc2)CC1  remaining binding (binding; competition with immobilised ligand; 1 µM): 100%
CCC(=N\O)/C(C)=C/c1ccc(F)cc1  remaining binding (cell-free assay; competition with immobilised ligand; 1 µM): 91%
O=C(NCCCN1CCOCC1)c1ccc(Nc2ncc(Cl)c(-c3ccc(Cl)s3)n2)cc1  remaining binding (binding; competition with immobilised ligand; 1 µM): 100%
CC1CCCN1c1nccc(-c2cnn3ncccc23)n1 (stereo not shown)  remaining binding (binding; 1 µM): 100%
Cc1cc(-n2nc(Cc3cc(F)cc(C(F)(F)F)c3)nc2C)ccc1C(N)=O  remaining binding (cell-free assay; competition with immobilised ligand; 1 µM): 95%
COc1cnc(Nc2cccc(S(N)(=O)=O)c2)nc1N1CCN(c2ccccc2)C(=O)C1  remaining binding (binding; competition with immobilised ligand; 1 µM): 100%
FC(F)(F)Oc1cccc(-c2cnc3ccc(-c4ccncc4)nn23)c1  remaining binding (binding; competition with immobilised ligand; 5 µM): 56%
O=C(Nc1cccnn1)N1CC(C/C=C/c2cncc(Oc3ccc(C(F)(F)F)cn3)n2)C1  remaining binding (cell-free assay; competition with immobilised ligand; 1 µM): 100%
N[C@@H]1CCN(c2nccc(-c3cnn4ncccc34)n2)C1  remaining binding (binding; 1 µM): 100%
CN(C(=O)c1ccccc1)c1cc(N(C)c2ccc3c(c2)CCc2ccc(C(=O)NCCN4CCOCC4)cc2C3=O)ccc1F  remaining binding (cell-free assay; competition with immobilised ligand; 1 µM): 98%
Cc1cnn2ncc(-c3ccnc(N(C)C)n3)c2c1  remaining binding (binding; 1 µM): 100%
CCN1CCN(Cc2ccc(C(=O)Nc3ccc(C)c(Oc4ccc5c(c4)CC(=O)N5)c3)cc2C(F)(F)F)CC1  remaining binding (binding; competition with immobilised ligand; 1 µM): 78%
CN(C)c1nccc(-c2cnn3ncccc23)n1  remaining binding (binding; 1 µM): 100%
C[C@@H](c1cccc(C#N)c1)n1cc(Cl)cc(C(N)=O)c1=N  remaining binding (cell-free assay; competition with immobilised ligand; 1 µM): 99%
CN(C)c1nccc(-c2cnc3ncccn23)n1  remaining binding (binding; 1 µM): 89%
O=C(Nc1c[nH]nc1C(=O)NC1CCNCC1)c1cc(F)cc(F)c1  remaining binding (binding; competition with immobilised ligand; 1 µM): 100%
F[C@@H]1CCN(c2nccc(-c3cnn4ncccc34)n2)C1  remaining binding (binding; 1 µM): 100%
Cc1c[nH]c2nccc(Oc3c(F)cc(Nc4cc(Cl)nc(N)n4)cc3F)c12  remaining binding (cell-free assay; competition with immobilised ligand; 0.1 µM): 100%
